From PMC2917810 (Chemical biology & drug design, 2008)
Like-named read-outs stand apart in the source and are kept apart here. Positions of bridges follow the written chain, without caps; N, C: chain ends. Residues, ends and D or L forms follow the SMILES beside them.

Experiments:
[1] = Solubility and aggregation of soluble peptides; assay type: physicochemical
RGS7box = assay: Single turnover GAP assay, RGS7; assay type: biochemical, human; conditions: RGS7box 500 nM
How it was run: (§1)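 Single-turnover GTP hydrolysis by purified rat His6-Gαo with γ[32P]GTP, with or without RGS. The RGS proteins were human MBP-His6 constructs, purified on amylose then Ni-NTA: full-length RGS16 at 1.5 μM, RGS19Δ11C at 200 nM, and the RGS7 RGS domain (nucleotides 915–1359) at 500 nM. Test peptides were soluble, cyclized, and ≥95% pure.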

RGS16 = assay: Single turnover GAP assay, RGS16; assay type: biochemical, human; conditions: RGS16 1.5 μM
How it was run: as §1

RGS4Δ51N = biological target: T1, RGS4Δ51N (Homo sapiens, UniProt P49798); assay: Single turnover RGS-stimulated Gαo GTPase; assay type: biochemical; conditions: for inhibition of RGS4 activity (rate of RGS stimulated Gαo GTP hydrolysis): purified proteins, mean ± S.E.M., n ≥3, SEM; for activity on RGS4 GAP activity: single turnover GAP assay, RGS4Δ51N 75–125 nM
T1 sequence (P49798 52-205 limits assumed): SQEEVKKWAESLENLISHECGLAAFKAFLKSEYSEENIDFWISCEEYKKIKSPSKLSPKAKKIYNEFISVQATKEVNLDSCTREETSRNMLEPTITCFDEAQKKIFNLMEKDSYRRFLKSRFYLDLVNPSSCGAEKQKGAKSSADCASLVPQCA
How it was run: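 Single-turnover GTP hydrolysis by purified rat His6-Gαo with γ[32P]GTP, stimulated by human MBP-His6-RGS4Δ51N (75–125 nM). Soluble disulfide-cyclized peptides (≥95% pure) were tested at 50 μM, or lower where solubility limited. Rates came from time courses, reported as percent decrease in the RGS-stimulated rate; IC50 estimated from these single-concentration inhibitions. Mean ± S.E.M., n ≥3; t-test.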

RGS4 [2] = conditions: membrane based steady state GTPase assay; cited from earlier work
RGS4 [3] = conditions: cited from earlier work
RGS4Δ51N-Alexa Fluor 532 = assay: FACScan flow cytometry binding of bead-bound peptides; set-up: species or system human; conditions: peptides on beads, 25 nM RGS4Δ51N-Alexa Fluor 532
How it was run: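 Hit peptides resynthesized and disulfide-cyclized on 20 μm TentaGel beads; about 5 × 10^3 beads per sample (at most 5 nmoles peptide) washed, then incubated with RGS4Δ51N-Alexa Fluor 532 for at least 15 min at room temperature, protected from light. FACScan gated on acetylated TentaGel control beads, no compensation; their signal subtracted as background. Duplicates; one-way ANOVA with Bonferroni post-test.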

## 14nd: free N-terminal, disulfide bridged version of hit 14 (H-KHCYGFCK-NH2; disulfide 3-7; SMILES NCCCC[C@H](NC(=O)[C@@H]1CSSC[C@H](NC(=O)[C@H](Cc2c[nH]cn2)NC(=O)[C@@H](N)CCCCN)C(=O)N[C@@H](Cc2ccc(O)cc2)C(=O)NCC(=O)N[C@@H](Cc2ccccc2)C(=O)N1)C(N)=O)
[1]; could not be tested at 50 μM in GAP assay, solubility verified by HPLC
  solubility: limited by solubility

## C[C@@H](O)[C@@H]1NC(=O)CNC(=O)[C@H](Cc2ccccc2)NC(=O)[C@@H](NC(=O)[C@@H](NC(=O)CN)[C@@H](C)O)CSSC[C@@H](C(=O)N[C@@H](Cc2c[nH]c3ccccc23)C(N)=O)NC1=O [2nd, Gly-Thr-c[Cys-Phe-Gly-Thr-Cys]-Trp-NH2, S-S] (H-GTCFGTCW-NH2; disulfide 3-7)
RGS7box
  activity against RGS7: inactive
RGS16
  activity against RGS16: inactive
RGS4Δ51N
  IC50: ~50 µM
RGS4Δ51N; 50 μM peptide in solution
  inhibition of RGS4 activity (rate of RGS stimulated Gαo GTP hydrolysis): 48 ± 7%

## 1nd: free N-terminal, disulfide bridged version of hit 1 (H-YNCQGECE-NH2; disulfide 3-7; SMILES NC(=O)CC[C@@H]1NC(=O)[C@@H](NC(=O)[C@H](CC(N)=O)NC(=O)[C@@H](N)Cc2ccc(O)cc2)CSSC[C@@H](C(=O)N[C@@H](CCC(=O)O)C(N)=O)NC(=O)[C@H](CCC(=O)O)NC(=O)CNC1=O)
RGS4Δ51N; 50 μM peptide in solution
  inhibition of RGS4 activity (rate of RGS stimulated Gαo GTP hydrolysis): 33 ± 15%

## Ac-Val-Lys-c[Cys-Thr-Gly-Ile-Cys]-Glu-NH2, S-S (disulfide) [YJ34, reference compound]
[1]
  solubility: limited by solubility
RGS4 [2]
  IC50: 26 µM

## Ac-Val-Lys-c[Cys-Thr-Ser-Ile-Cys]-Glu-NH2, S-S (disulfide) [BR2]
RGS4 [3]
  activity as RGS4 inhibitor: inactive

## KVc[CMGGC]T-NH2, S-S (disulfide) [compound 4]
RGS4Δ51N
  activity on RGS4 GAP activity: little effect
RGS4Δ51N-Alexa Fluor 532
  binding to RGS4Δ51N in FACScan assay: bound RGS4 so well

## 2nl: free N-terminal linear version of peptide 2 (H-GTCFGTCW-NH2; cysteine pairing not given here)
RGS4Δ51N
  activity on RGS4 GAP activity: inactive

## CC(=O)NCC(=O)N[C@H](C(=O)N[C@H]1CSSC[C@@H](C(=O)N[C@@H](Cc2c[nH]c3ccccc23)C(N)=O)NC(=O)[C@H]([C@@H](C)O)NC(=O)CNC(=O)[C@H](Cc2ccccc2)NC1=O)[C@@H](C)O [2ad, Ac-Gly-Thr-c[Cys-Phe-Gly-Thr-Cys]-Trp-NH2, S-S] (Ac-GTCFGTCW-NH2; disulfide 3-7)
RGS7box
  activity against RGS7: inactive
RGS16
  activity against RGS16: inactive
[1]
  solubility: limited by solubility
RGS4Δ51N
  IC50: ~50 µM
RGS4Δ51N; 25 μM peptide (limited by solubility)
  inhibition of RGS4 activity (rate of RGS stimulated Gαo GTP hydrolysis): 30 ± 12%

## 2al: acetylated linear version of peptide 2 (Ac-GTCFGTCW-NH2; cysteine pairing not given here)
RGS4Δ51N
  activity on RGS4 GAP activity: inactive

## Ac-Val-Lys-[Cys-Thr-Gly-Phe-Cys]-Glu-NH2, S-S (disulfide) [peptide 20 in Roof et al]
RGS4 [3]; at 100 μM
  inhibited RGS4 GAP activity: ~40%

## 4nd: free N-terminal, disulfide bridged version of hit 4 (H-KVCMGGCT-NH2; disulfide 3-7; SMILES CSCC[C@@H]1NC(=O)[C@@H](NC(=O)[C@@H](NC(=O)[C@@H](N)CCCCN)C(C)C)CSSC[C@@H](C(=O)N[C@H](C(N)=O)[C@@H](C)O)NC(=O)CNC(=O)CNC1=O)
RGS4Δ51N; 50 μM peptide in solution
  inhibition of RGS4 activity (rate of RGS stimulated Gαo GTP hydrolysis): 33 ± 16%

## KLc[CHGYC]H-NH2, S-S (disulfide) [compound 11]
[1]; not evaluated in GAP assay for this reason
  aggregation: signs of aggregation
